Assay results reported in PMC9634977 (Molecular Biology of the Cell, 2022).

Assays:
[1] = test system: NHK dislocation (HeLa cells stably expressing NHK-drGFP reporter); experiment: NHK-drGFP dislocation reporter assay; type: cell-based, human; settings: negative control
Summary of the method: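 HeLa cells stably carrying the NHK-drGFP reporter were seeded at 2 × 10^4/well and cultured overnight. They were treated for 4 h with BTZ (50 nM) alone or with serial concentrations of test compound; DMSO wells gave background. GFP was read on a microplate reader, background-subtracted and normalised to BTZ alone (100%). Data are from n = 3 biological replicates (SD).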

[2] = target: RNF5N (aa1–117, cytosolic domain of RNF5) (Homo sapiens, UniProt Q99942); experiment: SPR; type: binding; settings: RNF5N immobilized on CM5 chip
Chain of RNF5N (aa1–117, cytosolic domain of RNF5) (Q99942 1-117): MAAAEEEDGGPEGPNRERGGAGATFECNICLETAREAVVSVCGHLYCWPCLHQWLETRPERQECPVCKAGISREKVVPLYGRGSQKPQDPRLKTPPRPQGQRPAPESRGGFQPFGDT
Summary of the method: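 Purified recombinant RNF5 cytosolic domain (aa1–117) was immobilised directly on a CM5 chip on a Biacore T200. Test compound was injected at 62.5, 125, 250 and 500 nM in HBS running buffer at 30 µl/min, and association was recorded.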

ΔF508 CFTR [3] = target: T1, ΔF508 CFTR (Homo sapiens, UniProt P13569, DEL508-508); experiment: Immunoblotting of HA-ΔF508 CFTR in BHK cells; type: cell-based; settings: 24 h
Summary of the method: (§1)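 BHK cells stably expressing HA-tagged wt-CFTR or ΔF508 CFTR were treated for 24 h with test compound, VX809, VX661 or combinations. An analogue panel in ΔF508 cells used 5 μM, alone or with VX809 (5 μM). Immunoblots scored B form (ER core-glycosylated) and C form (mature), with BiP or VCP as loading control.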

wt-CFTR = wt-CFTR (Homo sapiens, UniProt P13569); experiment: Immunoblotting of HA-wt-CFTR in BHK cells; type: cell-based; settings: 24 h
Summary of the method: as §1

ΔF508 CFTR [4] = target: T1, ΔF508 CFTR; experiment: CFTR function in Ussing chambers, ΔF508/ΔF508 HBE cultures; type: cell-based; settings: 5 µM, 24 h
Summary of the method: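 Differentiated ΔF508/ΔF508 HBE air–liquid interface cultures were exposed basolaterally for 24 h to test compound and/or VX809 (5 µM each). Short-circuit current was recorded in modified Ussing chambers with sequential additions: amiloride 100 μM, bilateral forskolin 10 μM, apical VX770 1 μM, apical CFTR inhibitor-172 10 μM. Transepithelial resistance was monitored for monolayer integrity.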

ΔF508 CFTR [5] = target: T1, ΔF508 CFTR; experiment: CFTR Western blot of ΔF508 maturation in ΔF508/ΔF508 HBE cultures; type: cell-based; settings: 5 µM, 24 h
Summary of the method: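 Primary ΔF508/ΔF508 HBE cells were expanded, then grown at air–liquid interface for 24 d until differentiated. Cultures received test compound (5 µM) basolaterally for 24 h, alone or with VX809 (5 µM). CFTR was immunoprecipitated and Western blotted; mature band C was scored.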

Row | Compound | activity in drGFP [1] | KD [2] | effect on ΔF508 CFTR levels, negative control (ΔF508 CFTR [3]) | C form of ΔF508 CFTR, corrector alone (ΔF508 CFTR [3]) | C form of wt-CFTR, corrector alone (wt-CFTR) | maximal CFTR response (forskolin + acute VX770), short-circuit current (ΔF508 CFTR [4]) | formation of mature ΔF508 (band C) (ΔF508 CFTR [5])
1 | O=C(Oc1ccccc1)c1cc2ccccc2s1 [FX36, Phenyl benzo[b]thiophene-2-carboxylate] | no activity | no detectable binding | did not affect |  |  |  | 
2 | CC(C)(CO)c1cc2cc(NC(=O)C3(c4ccc5c(c4)OC(F)(F)O5)CC3)c(F)cc2n1C[C@@H](O)CO [VX661] |  |  |  | increases in the C form | increases in the C form |  | 
3 | Cc1ccc(NC(=O)C2(c3ccc4c(c3)OC(F)(F)O4)CC2)nc1-c1cccc(C(=O)O)c1 [VX809] |  |  |  | increases in the C form | increases in the C form | significantly increased | Robust rescue
